Calls of active or inactive are those of the source. No cut-off for these calls is given here.
Legend:
[1] = target: GABA-A receptor; anion channel; test: Inhibition of 2 nM [3H]muscimol binding to Gamma-aminobutyric acid (GABA-A) receptor in rat brain crude synaptic membranes; format: cell membranes, Membrane
[2] = target: 4-aminobutyrate aminotransferase, mitochondrial (Rattus norvegicus) (UniProt P50554); test: In vitro inhibition of succinate formation in the synaptosomal Gamma-amino-N-butyrate transaminase assay at 100 uM; format: functional
Summary of the method: (§1)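 Rat whole brain minus cerebellum was homogenized at 4 °C in 0.32 M sucrose and spun at 1000g for 10 min, then at 27000g for 20 min to give the P₂ synaptosome pellet. Uptake and transaminase were measured together: 100 μM compound with 25 μM [³H]GABA in Krebs-Ringer phosphate buffer, 10 min at room temperature. Reactions were stopped with 1 mM GABA plus 1 mM succinic acid and centrifuged. Supernatant went onto Dowex 50 and tissue radioactivity was counted. Results are given as % of drug-free control.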

[3] = target: GABA transporter (Rattus norvegicus) (UniProt P31647+P23978+P31646+P48056); test: In vitro maximal effect for synaptosomal GABA uptake at 100 uM; format: functional; summary of the method: as §1
[4] = species: Rattus norvegicus; test: […] effect on [3H]-GABA release from rat cortical synaptosomes at 100 uM (No effect); format: functional; settings: Brain

Chain of GABA transporter (Rattus norvegicus) (P31646 whole entry, looked up): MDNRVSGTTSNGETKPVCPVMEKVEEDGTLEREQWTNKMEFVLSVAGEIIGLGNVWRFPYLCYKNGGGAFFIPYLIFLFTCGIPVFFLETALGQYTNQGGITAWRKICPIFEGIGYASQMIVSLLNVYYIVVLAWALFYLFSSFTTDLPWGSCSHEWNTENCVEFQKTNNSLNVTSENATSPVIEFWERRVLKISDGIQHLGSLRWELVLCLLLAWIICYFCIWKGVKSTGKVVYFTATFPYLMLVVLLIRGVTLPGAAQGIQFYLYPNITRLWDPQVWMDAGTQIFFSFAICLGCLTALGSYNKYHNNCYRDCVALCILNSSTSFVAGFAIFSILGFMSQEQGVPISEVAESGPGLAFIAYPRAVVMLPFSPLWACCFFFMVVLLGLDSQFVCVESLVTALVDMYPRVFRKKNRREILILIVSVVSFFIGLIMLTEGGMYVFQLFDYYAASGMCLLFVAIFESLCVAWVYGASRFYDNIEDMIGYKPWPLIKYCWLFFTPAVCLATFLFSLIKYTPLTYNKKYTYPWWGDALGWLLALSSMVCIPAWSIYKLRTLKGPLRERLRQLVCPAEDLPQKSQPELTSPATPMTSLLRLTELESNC
Chain of GABA transporter (Rattus norvegicus) (P31647 whole entry, looked up): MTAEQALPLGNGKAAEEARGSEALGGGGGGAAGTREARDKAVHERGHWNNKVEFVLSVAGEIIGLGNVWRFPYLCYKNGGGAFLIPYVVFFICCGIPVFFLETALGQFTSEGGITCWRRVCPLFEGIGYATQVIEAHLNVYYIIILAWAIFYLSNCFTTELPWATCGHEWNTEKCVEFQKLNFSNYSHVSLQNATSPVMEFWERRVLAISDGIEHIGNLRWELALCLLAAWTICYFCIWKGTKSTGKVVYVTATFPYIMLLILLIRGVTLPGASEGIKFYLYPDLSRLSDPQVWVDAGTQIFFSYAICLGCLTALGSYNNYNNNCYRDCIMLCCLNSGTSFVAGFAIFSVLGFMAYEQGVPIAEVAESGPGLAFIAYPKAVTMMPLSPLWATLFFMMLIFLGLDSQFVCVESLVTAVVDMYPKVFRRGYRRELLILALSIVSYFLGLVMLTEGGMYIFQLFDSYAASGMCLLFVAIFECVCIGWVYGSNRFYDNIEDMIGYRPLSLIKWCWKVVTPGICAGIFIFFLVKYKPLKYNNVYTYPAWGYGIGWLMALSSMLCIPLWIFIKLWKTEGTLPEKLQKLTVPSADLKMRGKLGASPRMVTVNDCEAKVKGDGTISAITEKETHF
Chain of GABA transporter (Rattus norvegicus) (P48056 whole entry, looked up): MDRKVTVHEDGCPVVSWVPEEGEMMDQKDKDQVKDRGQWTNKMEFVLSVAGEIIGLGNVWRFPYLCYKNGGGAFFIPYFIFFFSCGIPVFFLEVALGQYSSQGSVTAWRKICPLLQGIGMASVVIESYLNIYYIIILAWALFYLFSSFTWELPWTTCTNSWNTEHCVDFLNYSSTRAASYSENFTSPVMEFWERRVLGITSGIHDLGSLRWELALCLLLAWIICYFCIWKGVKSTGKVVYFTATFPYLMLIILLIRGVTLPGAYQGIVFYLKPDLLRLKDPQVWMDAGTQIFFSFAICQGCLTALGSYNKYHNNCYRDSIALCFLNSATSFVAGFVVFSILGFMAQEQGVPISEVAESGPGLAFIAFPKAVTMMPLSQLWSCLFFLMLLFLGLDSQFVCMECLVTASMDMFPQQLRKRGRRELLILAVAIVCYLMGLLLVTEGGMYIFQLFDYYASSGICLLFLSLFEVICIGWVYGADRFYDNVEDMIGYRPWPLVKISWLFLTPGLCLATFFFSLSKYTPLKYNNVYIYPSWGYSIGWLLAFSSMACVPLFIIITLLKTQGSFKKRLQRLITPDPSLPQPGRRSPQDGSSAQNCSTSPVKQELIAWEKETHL
Chain of 4-aminobutyrate aminotransferase, mitochondrial (Rattus norvegicus) (P50554 28-500 limits assumed): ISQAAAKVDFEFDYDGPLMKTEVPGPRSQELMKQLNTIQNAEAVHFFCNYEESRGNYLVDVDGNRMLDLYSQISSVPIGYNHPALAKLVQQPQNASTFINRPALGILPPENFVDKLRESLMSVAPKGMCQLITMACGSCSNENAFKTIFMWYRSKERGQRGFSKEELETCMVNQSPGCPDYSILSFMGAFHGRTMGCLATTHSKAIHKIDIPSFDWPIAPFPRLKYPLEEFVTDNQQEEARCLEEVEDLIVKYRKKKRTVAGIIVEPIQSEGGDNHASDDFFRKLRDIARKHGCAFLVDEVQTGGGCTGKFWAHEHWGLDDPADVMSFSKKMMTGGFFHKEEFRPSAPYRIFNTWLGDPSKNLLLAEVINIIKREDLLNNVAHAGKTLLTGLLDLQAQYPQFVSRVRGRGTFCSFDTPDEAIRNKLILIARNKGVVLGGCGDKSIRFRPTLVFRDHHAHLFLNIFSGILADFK

SMILES	IC50 [1] [µM]	inhibition [2] [%]	Effect [3] [%]	Activity [4]
CN1C(=O)Nc2cccc(CN)c2S1(=O)=O	> 20	30	30	inactive
CN(C)Cc1ccc2c(c1)NC(=O)N(C)S2(=O)=O	> 20	30	30	inactive
NC(=O)C(=O)O	–	60	–	–
CC1=NS(=O)(=O)c2ccc(CN)cc2N1	> 20	30	30	inactive
O=C(O)C1CCCNC1 (stereo unspecified)	–	70	–	–

Continued, in another order:

IC50 [1] [µM]	inhibition [2] [%]	Effect [3] [%]	SMILES	Activity [4]
> 20	30	30	CC1=NS(=O)(=O)c2ccc(CN(C)C)cc2N1	inactive
> 20	30	30	CC1=NS(=O)(=O)c2c(CN)cccc2N1	inactive
> 20	30	30	CN1C(=O)Nc2cc(CN)ccc2S1(=O)=O	inactive

Reference: ChEMBL document CHEMBL1121999 (J Med Chem, 1982)
